The results in this text go back to PubChem BioAssay AID463079 (The Scripps Research Institute Molecular Screening Center, 2010).

Screen size: about 330,000 compounds; about 2,000 (0.61%) were called active. The list comes from a sample in which actives are over-represented; it also holds similar structures and randomly drawn compounds. A number with no mark means an inactive call.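 Rule for the calls: active = inhibition above that plate's mean sample inhibition plus 3 SD (cut at about 26% in these data); inactive = the rest.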

A word on the inhibition: it is the change of the read-out against control, counted positive when it falls.

The nature of the assay: nonselective Gq signaling inhibition in CHO cells – cell-based, fluorescence, Fluo-8 calcium dye, counter-screen for OX1R antagonist project, primary screen (AID 463079).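 Note: 0% = ATP-challenged DMSO wells and 100% = DMSO wells without ATP.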 Conditions: parental CHO-K1, ATP-induced calcium, Fluo-8 fluorescence; at 5.6 µM; hits give high values. In short, it runs like this:
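Material: parental CHO cells / Compound: single nominal dose of 5.6 µM per compound / Signal: Fluo-8 fluorescence / Replicates: singlicate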
Background: The purpose of a counterscreen is to sort out artefacts and off-target activity.
With `O=C(c1cc(COc2ccc(F)c(F)c2)on1)N1CCOCC1`, the inhibition is -5.07%.

For the compound `CCCc1ccc(C(=O)COC(=O)CN2C(=O)NC3(CCCCC3C)C2=O)cc1` (stereo not given), the inhibition is -23.9%.

As for `CC#CC[N+](C)(C)CCCCCC`, the inhibition was -6.39%.

For the compound `CCOC1CCCCC1NS(=O)(=O)c1ccc(Cl)cc1` (stereo not given), the inhibition was -18.7%.

In the case of `COc1cccc(-c2coc3cc4oc(=O)c(CC(=O)O)c(C)c4cc23)c1`, the inhibition is 1.98%.

Regarding `Cc1cc(C)c2nc(SCC(=O)N(C)C3CCS(=O)(=O)C3)cc(C)c2c1` (stereo not given), the inhibition is -7.05%.

`CCN(CC)S(=O)(=O)c1ccc(N(C)Cc2cccc(OC)c2OC)nc1`: the inhibition was 28.5%.

With `O=C(/C=C/c1ccc(F)cc1)Nc1cccc(S(=O)(=O)Nc2cccc(C(F)(F)F)c2)c1`, the inhibition was -1.97%.

On to `C/C(=N\NC(=O)CNC(=O)C(c1ccccc1)c1ccccc1)c1ccc(C)cc1`, for which the inhibition was 30.7% (active).

In the case of `Cc1ccccc1C(=O)NC(=S)NC1CC1`, the inhibition is -11.8%.

Turning to `NNC(=O)CNC(c1ccccc1)c1cc(Cl)ccc1NC(=O)c1ccccc1` (stereo not given), the inhibition is -31.4%.

With `COC(=O)CNC(=O)c1ccc(OC2CCN(C(=O)C3CC3)CC2)cc1`, the inhibition was 2.53%.

With `COc1cccc(CC(=O)OCC(=O)NCc2ccc3c(c2)OCO3)c1`, the inhibition was -4.2%.

In the case of `CN(C(=O)CN(CCO)CC(=O)N(C)C(C)(C)Cc1ccccc1)C(C)(C)Cc1ccccc1`, the inhibition was 52.8% (active).

As for `c1ccc(-c2cc3c(NCC4COc5ccccc5O4)ncnc3s2)cc1` (stereo not given), the inhibition is 2.37%.

Regarding `Cc1cc(C(=O)O)c(S(C)(=O)=O)s1`, the inhibition is -2.26%.

Take `COc1cc(OC)c(-n2c(C)cc(C=O)c2C)cc1Cl`: the inhibition was -12.5%.

For `CCc1ccc2ncc(C(=O)c3ccccc3)c(N3CCOCC3)c2c1`, the inhibition was -4.24%.

On to `CC(=O)N1CCCc2cc(S(=O)(=O)N3CCCC(C(=O)NCc4ccc(Cl)cc4)C3)ccc21` (stereo not given), for which the inhibition was -11.9%.

Turning to `O=C(Cn1ccc2cc(S(=O)(=O)N3CCCC3)ccc21)NCc1ccccc1`, the inhibition is -3.13%.

As to `CCCCNC(=O)C(C)N(CCN(C)C)C(=O)CCCCCN1C(=O)NC(c2ccc(Cl)cc2)C(C(=O)OCc2ccccc2)=C1C` (stereo not given), the inhibition is -17%.

For the compound `COc1ccc(C(=O)OCC(=O)c2cc(C)n(CC3CCCO3)c2C)cc1[N+](=O)[O-]` (stereo not given), the inhibition was -4.71%.

For the compound `Cc1cccc(NC(=O)c2ccc(S(=O)(=O)N(C)c3ccccc3)cc2)n1`, the inhibition is -10.9%.

With `CC(=O)N1CCCc2cc(S(=O)(=O)N3CCCC(C(=O)N4CCN(c5cccc(Cl)c5)CC4)C3)ccc21` (stereo not given), the inhibition was 66.2% (active).

For the compound `CC(=O)Nc1ccc(N2C(=O)C3C4CC(=O)C(c5ccccc54)C3C2=O)cc1` (stereo not given), the inhibition was 9.03%.

As to `Cc1nn(C)cc1N1C(=O)c2cccc3c(N)ccc(c23)C1=O`, the inhibition is 36.8% (active).

For `CCS(=O)(=O)c1ccc(O)c(NC(=O)COc2ccc(Cl)cc2)c1`, the inhibition was -4.26%.

Take `CCCCn1c(N)c(N(CCOC)C(=O)c2cccc(OCc3ccccc3)c2)c(=O)[nH]c1=O`: the inhibition is -12.8%.

Take `O=C(NC(Cc1ccccc1)C(=O)N1CCCC(C(F)(F)F)C1)c1ccccc1` (stereo not given): the inhibition was -16.7%.

As to `COc1ccc(C)cc1S(=O)(=O)N1CCN(S(=O)(=O)c2cc(C(=O)O)ccc2C)CC1`, the inhibition was -11.5%.

Take `CCSc1nsc(NC(=O)Nc2cccc(C(C)=O)c2)n1`: the inhibition was 66.5% (active).

As for `CN(C)S(=O)(=O)N1CCC(Oc2cccc(C(=O)NCCCC3CCCC3)c2)CC1`, the inhibition is 23.8%.

Regarding `COc1cc(OC)c2c(-c3cccc(-c4cccc(N)c4)c3)cc(=O)oc2c1`, the inhibition is -15.7%.

`COc1ccccc1N1CCN(C(=O)CSc2ncnc3c2cnn3-c2ccc(C)c(C)c2)CC1`: the inhibition was -14.4%.

Turning to `Cc1ccc2c(c1)NC(=O)[C@@]1(C)[C@@H](c3ccccc3)[C@H]3COc4ccc(Cl)cc4[C@@H]3N1C2=O`, the inhibition is -11.9%.

Turning to `COc1cccc(CNC(C)C(=O)Nc2ccc(S(=O)(=O)N3CCCC3)cc2)c1` (stereo not given), the inhibition is -9.95%.

Regarding `COc1ccc(S(=O)(=O)N2CCN(c3ncnc4c(-c5ccccc5)nsc34)CC2)cc1`, the inhibition was -9.64%.

Consider `COc1ccc(CC(=O)Nc2nc(-c3ccc(F)c(F)c3)cs2)cc1OC`, for which the inhibition is 55.3% (active).

With `COC(=O)Nc1ncc(CN2CCCCC2)s1`, the inhibition was 0.87%.

`CC(C)CC(CCc1ccccc1)OS(N)(=O)=O` (stereo not given): the inhibition is -9.01%.

`CCOC(=O)Cn1c(=O)oc2cc(S(=O)(=O)N(C)Cc3ccco3)ccc21`: the inhibition was 4.07%.

In the case of `NC(=O)c1ccc(-c2csnn2)cc1`, the inhibition was -15.6%.

As to `CSc1sc(C)cc1C1C(C#N)=C(N)N(c2cccnc2)C2=C1C(=O)CCC2` (stereo not given), the inhibition was -13.3%.

`CCn1nccc1C(=O)Nc1ccc(Cl)c(Cl)c1`: the inhibition was -8.3%.

As for `CCCOC(=O)c1[nH]c2c(c1C)C(=O)CC(c1cccs1)C2` (stereo not given), the inhibition was -21.6%.

In the case of `CC(C)(C)OC(=O)NCCCCCNC(=O)c1nc[nH]c1C(=O)NCc1ccccc1`, the inhibition is -30.4%.

Regarding `Cc1ccc(OCC(=O)Nc2ccccc2C(=O)NC2CC2)cc1`, the inhibition was -12.7%.

For `Cc1ccc(S(=O)(=O)NC(=O)Nc2nc(-c3ccc(F)c(F)c3)cs2)cc1`, the inhibition was 13.3%.

On to `COc1cc(OC)c(-n2cc(-c3ccc(Cl)cc3)[nH]c2=O)cc1Cl`, for which the inhibition was 39.3% (active).

`CN(C)c1ccc(/C=C2\NC(=S)N(Cc3ccccc3)C2=O)cc1`: the inhibition is 70.7% (active).

Turning to `CCC(C)NC(=O)C1c2ccccc2Oc2ccccc21` (stereo not given), the inhibition was -11.6%.

Regarding `CC(C(=O)c1ccc(-c2ccccc2)cc1)[n+]1cccc(Br)c1` (stereo not given), the inhibition is -2.14%.

In the case of `N#C/C(=C\c1ccccc1)c1n[nH]c(Cn2cncn2)n1`, the inhibition is -15.2%.

As for `Cc1ccc(S(=O)(=O)Nc2ccc3ncccc3c2)cc1`, the inhibition is 37.3% (active).

In the case of `Cc1ccccc1OCC(=O)Nc1ccc2c(c1)ncn2C`, the inhibition is 17.8%.
